# Assay outcomes (PubChem BioAssay)
# Shown are actives, neighbours in structure and some others; about 3.5% of the full set was active somewhere.
# RGS4 act: potentiators or activators of RGS4 | HEK293 M3R/inducible RGS4, carbachol calcium flux Fluo4; hits give low values | B-score at 10 µM | 310,000 tested, 0.92% active | AID 463111;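 active means B-score of the integrated calcium signal more than 4 SD below the library mean, with starting fluorescence not abnormally high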;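 further: negative B-score means reduced calcium response which marks RGS4 activation or potentiation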
#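 test system = M3R-expressing HEK293 line, RGS4 induced by doxycycline | probe or stimulus = carbachol at ECmax as muscarinic agonist stimulus | timing = dye loading 30 min 37 °C, buffer rest 30 min RT | signal = calcium dye Fluo4 fluorescence | evaluation = B score from integrated fluorescence ratio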
# MrgX1 allo act: allosterically activates human MrgX1 receptor signaling; B-score at 10 µM; AID 588675; 310,000 tested, 0.63% active; MrgX1-HEK293, Fluo-4 calcium flux, FDSS; hits give high values; Q96LB2;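 active means plate-corrected calcium response at least 3 library SD above typical, normal starting fluorescence, not activating the receptor alone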;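 further: compound read alongside a low EC10 to EC30 dose of BAM8-22 agonist; peak minus trough fluorescence over baseline measured at the second addition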
# Target sequence (Q96LB2 whole entry, looked up): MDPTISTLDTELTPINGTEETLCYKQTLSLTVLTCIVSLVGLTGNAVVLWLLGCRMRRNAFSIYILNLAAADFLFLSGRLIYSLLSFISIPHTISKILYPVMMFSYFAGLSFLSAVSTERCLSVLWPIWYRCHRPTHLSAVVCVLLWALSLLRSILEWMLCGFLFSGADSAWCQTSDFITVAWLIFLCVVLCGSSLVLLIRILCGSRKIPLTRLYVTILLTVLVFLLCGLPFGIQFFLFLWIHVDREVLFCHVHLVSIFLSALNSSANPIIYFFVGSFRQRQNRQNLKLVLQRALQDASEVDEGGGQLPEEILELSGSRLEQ
# MrgX1 antag: blocks BAM8-22 activation of human MrgX1 receptor. Q96LB2. MRGX1-HEK293 calcium flux, Fluo-4, BAM8-22 antagonism; hits give low values. B-score at 10 µM. 310,000 tested, 1.3% active. AID 588676;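 active means calcium-response B-score plate-corrected more than 3 library SD below zero, starting fluorescence within 5 deviations, no agonist response on first addition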;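 further: peak minus trough fluorescence over baseline after final BAM8-22 challenge near maximal dose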
# RGS4 inh: inhibitors of human RGS4; AID 463165; P49798; 310,000 tested, 0.45% active; HEK293 M3R/RGS4 inducible, Fluo-4 calcium flux; hits give high values; triggered by carbachol at its EC20; B-score at 10 µM;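 active means B-score, a plate-corrected calcium signal, over three deviations above library mean, with baseline fluorescence within five deviations of library mean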;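 further: RGS4 expression induced by doxycycline in cells with stable M3 receptor; B-score is computed from the integrated fluorescence ratio over baseline after carbachol; higher B-score means a larger calcium signal and so more RGS4 inhibition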
# Target sequence (P49798 whole entry, looked up): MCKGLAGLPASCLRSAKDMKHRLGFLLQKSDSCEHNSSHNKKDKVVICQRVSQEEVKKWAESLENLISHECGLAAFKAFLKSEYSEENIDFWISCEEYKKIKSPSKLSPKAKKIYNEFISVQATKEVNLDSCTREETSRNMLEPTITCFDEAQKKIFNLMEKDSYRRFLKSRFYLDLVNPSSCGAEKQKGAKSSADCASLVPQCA
# MrgX1 agonist: human MrgX1 receptor agonism, primary screen. MrgX1-HEK293 cells, Fluo-4 calcium fluorescence, agonist mode; hits give high values. B-score at 10 µM. 310,000 tested, 0.44% active. AID 588627;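 active means calcium response B-score plate-corrected fluorescence ratio at least 3 library SD, with starting fluorescence B-score inside 5 SD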
#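 Test system: HEK293 cells stably expressing human MrgX1 receptor; Input: fifteen thousand cells per well; Dosing: compound delivered in addition one of three; Schedule: overnight seeding, then 1 h dark dye loading; Technique: Fluo-4 NW calcium fluorescence; Measure: B-scored fluorescence response ratio; Controls: positive and negative controls per plate.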
# RGS4 block valid: validation of RGS4 inhibitors. calcium response, % at 10 µM. AID 492999. shares compounds with RGS4 inh. HEK293 M3R/RGS4, carbachol calcium Fluo-4 fluorescence; carbachol added at its EC20; 0 = buffer wells, 100 = carbachol control. 1,700 tested, 65% active;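 active means duplicate-averaged calcium response above the buffer-only control mean plus 5 SD of those controls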;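 further: integrated fluorescence ratio F max minus min over baseline F0; higher response in RGS4-induced cells means RGS4 inhibition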
# M3R Ca ctr: counter-screen for RGS4 inhibitors: effect in non-induced cells | shares compounds with RGS4 inh | HEK293 M3R non-induced, carbachol calcium Fluo-4; submaximal (EC20) carbachol stimulus; buffer wells 0%, carbachol control wells 100% | activity (percent), % at 10 µM | 1,900 tested, 20% active | AID 493000; call rule not given here;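 further: RGS4 induction absent so cells express M3R without RGS4; higher means more calcium signal and flags a non-specific hit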
# RGS4 inh ctr2: second counter-screen for RGS4 inhibitors: non-induced cells without carbachol; shares compounds with RGS4 inh; HEK293 M3R/RGS4 non-induced, Fluo-4 calcium, no carbachol; normalised: buffer wells 0%, carbachol wells 100%; calcium response (agonist-mode artifact), % at 10 µM; 1,900 tested, 22% active;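 active means duplicate-averaged calcium rise in uninduced cells above buffer wells' mean plus 5 SD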
# * hit, by the source's call; i = inactive; x = no result shown.
SMILES,RGS4 act,MrgX1 allo act,MrgX1 antag,RGS4 inh,MrgX1 agonist,RGS4 block valid,M3R Ca ctr,RGS4 inh ctr2
Cc1nnc(NS(=O)(=O)c2ccc(Br)cc2)s1,i,i,i,i,i,x,x,x
COc1ccccc1-c1ccc(/C=C2/C=C(C)OC2=O)o1,i,i,i,i,i,x,x,x
Cc1cc(C(=O)N/N=C/c2ccc(N(C)C)o2)cs1,i,i,i,8.7*,i,i,i,i
CC(=O)C1=C(C)NC(=S)NC1c1cccc([N+](=O)[O-])c1 (stereo not given),i,6.5*,i,i,i,x,i,i
C/C(=N/NC(=O)CNc1ccc(C)cc1)c1ccc(Cl)cc1,i,i,i,5.55*,i,7.0%*,i,i
Oc1ccc(Nc2nc(-c3ccc(O)cc3)cs2)cc1,i,i,i,i,i,i,i,i
COc1ccc(OC)c2c(=O)cc(C(=O)O)[nH]c12,i,i,i,i,i,x,x,x
Cc1cccc2sc(NNC(=O)c3ccc(S(=O)(=O)N4CCc5ccccc5C4)cc3)nc12,i,i,i,i,i,x,i,i
O=C(NC(=S)Nc1ccccc1Br)c1ccco1,i,i,i,i,i,x,x,x
Cc1ccccc1NCC(=O)N/N=C/c1c(C)c(C(=O)c2ccc(Cl)cc2)n2ccccc12,i,i,i,i,i,i,i,31.0%*
Cc1cc(C)n(-c2cc(C(C)(C)C)nc3c(-c4ccccc4)cnn23)n1,i,i,i,i,i,x,32.5%*,i
CC(=O)Oc1ccc(/C(C)=N/N2CCN(Cc3ccc(C)cc3)CC2)cc1,i,i,i,i,i,x,x,x
CC(C)(C)c1cc(N2CCOCC2)n2ncc(-c3ccc(Cl)cc3)c2n1,i,i,i,11.5*,i,27.0%*,47.0%*,i
COc1ccc(CNC(=O)CCNS(=O)(=O)c2ccc(Cl)cc2)cc1,i,i,i,i,i,x,i,i
O=S(=O)(Nc1ncccn1)c1ccc(F)cc1,i,i,i,i,i,x,x,x
Cc1cc(OCC(=O)N2CCOCC2)ccc1NC(=O)c1ccccc1C,i,i,i,i,i,x,x,x
COc1ccc(CCNC(=O)c2cc3c(=O)n4ccccc4nc3n(C3CCCCC3)c2=N)cc1OC,i,i,i,i,i,x,x,x
CC(C)CC(=O)Nc1c2c(nn1-c1cccc(Cl)c1)CS(=O)(=O)C2,i,i,i,i,i,x,x,x
Cc1nn2c(-c3ccc(S(=O)(=O)N4CCN(C)CC4)o3)nnc2c2ccccc12,i,i,i,i,i,x,x,x
COc1cccc(CNC(=O)Cn2ccc3cc(S(=O)(=O)N4CCC(C)CC4)ccc32)c1,i,i,i,i,i,x,x,x
Cc1cc(N2CCOCC2)ccc1/C=C\[N+](=O)[O-],i,i,i,27.4*,67*,98.0%*,57.0%*,75.0%*
COc1ccc(Nc2nc(-c3ccc(OC)cc3)cs2)cc1,i,i,i,i,i,i,i,i
COC(=O)c1sc(NC(=O)CSc2nc3cccnc3n2C2CCCCC2)nc1C,i,i,i,4.94*,i,9.5%*,i,i
Cc1ccc(-c2nc3cnccn3c2Nc2ccccc2)o1,i,i,i,10.1*,i,i,i,i
Cc1ccc(Nc2nc(N)c3ccccc3n2)cc1Cl,i,i,i,7.35*,i,9.5%*,i,i
SMILES,RGS4 act,MrgX1 allo act,MrgX1 antag,RGS4 inh,MrgX1 agonist,RGS4 block valid,M3R Ca ctr,RGS4 inh ctr2
O=C(O)CSc1ncnc2scc(-c3ccccc3)c12,i,i,i,i,i,x,x,x
CC(C)=CCC12Oc3cc(O)ccc3C1(O)Oc1cc(O)c([C@H]3C=C(C)CC(c4ccc(O)cc4O)[C@H]3C(=O)c3ccc(O)cc3O)c(O)c1C2=O (stereo not given in full),i,i,i,15.1*,i,24.0%*,i,i
Cc1nc2ccc(Br)cc2c(=O)n1Cc1cccs1,i,i,i,i,i,x,x,x
COc1ccc(C(=O)c2sc(Nc3ccccc3)nc2N)cc1OC,i,i,i,i,i,x,x,x
O=C(c1ccc(Br)cc1)N1CCC2(CC1)NCCc1[nH]cnc12,i,i,i,i,i,x,x,x
CCC1(C)Cc2ccccc2-c2nc(NCCO)[nH]c(=O)c21 (stereo not given),i,i,i,7.96*,i,20.5%*,i,i
COc1ccc2nc(-c3ccco3)c(-c3ccco3)nc2c1,i,i,i,5.82*,i,i,i,31.5%*
COc1ccc(C(=O)COC(=O)c2ccc(OC)c(OC)c2)cc1OC,i,i,i,i,i,x,x,x
COc1ccc(C(=O)/C=C/Sc2nc3ccccc3o2)cc1,i,i,i,24.4*,i,9.5%*,i,i
CCOCCCNC(=O)/C(C#N)=C/c1ccc(Cl)c([N+](=O)[O-])c1,i,i,i,10.7*,i,34.5%*,i,i
N#Cc1c(N2CCOCC2)nc(-c2ccco2)c2c1CCCC2,i,i,i,i,i,i,i,i
CC(=O)c1ccccc1NC(=O)c1ccc2c(c1)NC(=O)C(C)S2 (stereo not given),i,i,i,i,i,x,x,x
Cc1cc(C(=O)CSc2ccccc2)cc(C)c1O,i,i,i,i,i,x,x,x
O=C(/C=C/c1cccnc1)c1ccc(O)cc1,i,i,i,5.2*,i,15.0%*,i,i
Nc1nc(Nc2ccc(Cl)cc2)nc2ccccc12,i,i,i,21.6*,i,i,i,i
